Among the data in ChEMBL document CHEMBL4033670, “Synthesis, characterization, molecular docking and in vitro antimalarial properties of new carboxamides bearing sulphonamide” (Eur J Med Chem, 2017) are MIC99, inhibition and IC50 values, retold here.

Type in all cases: functional
For one experiment, the system named is Plasmodium falciparum. The experiment in a line: Antimalarial activity against ring stage chloroquine-resistant Plasmodium falciparum W2 preincubated for 48 hrs measured after 48 hrs in presence of 10% human serum by YOYO-1 dye-based FACS analysis. In short, it runs like this: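 Sorbitol-synchronized ring-stage W2 parasites at 0.1% parasitemia grown 48 h in RPMI-1640 + 10% human serum under 3% O2/6% CO2/91% N2 with inhibitors (from 1000× DMSO stocks), no media change. Fixed 48 h in 1% formaldehyde/PBS pH 7.4 at room temperature. Stained with 1 nM YOYO-1 in 0.1% Triton X-100/PBS. Parasitemia read by flow cytometry.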

Experiment [1] can be described thus: Antioxidant activity assessed as inhibition of DPPH radical generation at 5 mg/ml after 20 mins under dark condition by UV-Visible spectrophotometric analysis relative to control. In short, it runs like this: (§1)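 Test compounds were made up in ethanol at 1.0, 2.0, 3.0, 4.0 and 5.0 mg/mL (solution concentrations before mixing). 1 mL of each was shaken with 4 mL of 0.1 mM ethanolic DPPH and kept in the dark at room temperature for 20 min. The decrease in A517 was read against an ethanol baseline. A DPPH blank had no compound. Scavenging % = [(Ac − As)/Ac] × 100.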

Experiment [2] is described as follows: Antioxidant activity assessed as inhibition of DPPH radical generation at 3 mg/ml after 20 mins under dark condition by UV-Visible spectrophotometric analysis relative to control. The essentials: as §1
Experiment [3] is described as follows: Antioxidant activity assessed as inhibition of DPPH radical generation at 2 mg/ml after 20 mins under dark condition by UV-Visible spectrophotometric analysis relative to control. The essentials: as §1
(DPPH is a stable violet radical that fades when it is reduced.)

A short description of experiment [4]: Antioxidant activity assessed as DPPH radical scavenging activity after 20 mins under dark condition by UV-Visible spectrophotometric analysis. The essentials:
as §1

A short description of experiment [5]: Antioxidant activity assessed as inhibition of DPPH radical generation at 1 mg/ml after 20 mins under dark condition by UV-Visible spectrophotometric analysis relative to control. In short, it runs like this:
as §1

The nature of experiment [6]: Antioxidant activity assessed as inhibition of DPPH radical generation at 4 mg/ml after 20 mins under dark condition by UV-Visible spectrophotometric analysis relative to control. In short, it runs like this:
as §1

As usually defined, the MIC99 is an inhibitory concentration at the 99% level, which refers to growth in some studies and to a panel of isolates in others. What is called inhibition is the percentage by which the read-out fell short of the control. By IC50 is commonly meant the concentration that inhibits the measured activity by half. For `CCC(C)C(C(=O)Nc1ccc(C(C)=O)cc1)N(C(=O)c1ccccc1)S(=O)(=O)c1ccc(C)cc1` (stereo not drawn), in the experiment with Plasmodium falciparum, the MIC99 turned out to be 5.11 µM. The inhibition in experiment [1] came to 47.3%; in experiment [2], 33.4%; in experiment [3] it was 25.7%; in experiment [5], 18.6%; in experiment [6], 41%. The IC50 in experiment [4] is 10 mM.

As for `CC(=O)c1ccc(NC(=O)C(C(C)C)N(C(=O)c2ccccc2)S(=O)(=O)c2ccc(C)cc2)cc1` (stereo not drawn), the MIC99 with Plasmodium falciparum worked out at 2.82 µM. For the same compound, the inhibition in experiment [1] worked out at 42.7%; in experiment [2], 29.7%; in experiment [3], 22.7%; in experiment [5], 15.6%; in experiment [6] it was 36.6%. In addition, the IC50 in experiment [4] stood at 12 mM.

In the case of `CC(=O)c1ccc(NC(=O)C(Cc2c[nH]c3ccccc23)N(C(=O)c2ccccc2)S(=O)(=O)c2ccc(C)cc2)cc1` (stereo not drawn), the inhibition is 39.5% in experiment [1]; 39.5% in experiment [2]; 58% in experiment [3]; 39.5% in experiment [5]; 39.5% in experiment [6]. Besides, in experiment [4], the IC50 came to 0.045 mM.

For the compound `CC(=O)c1ccc(NC(=O)C(Cc2ccccc2)N(C(=O)c2ccccc2)S(=O)(=O)c2ccc([N+](=O)[O-])cc2)cc1` (stereo not drawn), the MIC99 in the experiment with Plasmodium falciparum stood at 0.08 µM. Moreover, the inhibition in experiment [1] was found to be 49.2%; in experiment [2], 34.5%; in experiment [3], 26.8%; in experiment [5], 19.3%; in experiment [6], 40%. Besides, the IC50 in experiment [4] came out at 39 mM.

Turning to `CC(=O)c1ccc(NC(=O)C(Cc2ccccc2)N(C(=O)c2ccccc2)S(=O)(=O)c2ccccc2)cc1` (stereo not drawn), the MIC99 in the experiment with Plasmodium falciparum came to 0.9 µM. Further, the inhibition in experiment [1] amounted to 11%; in experiment [2], 7.21%; in experiment [3], 4.37%; in experiment [5], 2.18%; in experiment [6], 9.28%. Also, the IC50 in experiment [4] is 11 mM.

With `C=C[C@H]1CN2CC[C@H]1C[C@H]2[C@H](O)c1ccnc2ccc(OC)cc12` [QUININE], in the experiment on Plasmodium falciparum, the MIC99 worked out at 0.83 µM.

`CC(=O)c1ccc(NC(=O)C(Cc2ccccc2)N(C(=O)c2ccccc2)S(=O)(=O)c2ccc(C)cc2)cc1` (stereo not drawn): in the experiment with Plasmodium falciparum, the MIC99 was 0.78 µM. The inhibition in experiment [1] was 53.6%; in experiment [2] it was 39.6%; in experiment [3], 32.7%; in experiment [5] it was 25.4%; in experiment [6], 48.5%. The IC50 in experiment [4] worked out at 7.6 mM.

Turning to `CC(=O)c1ccc(NC(=O)C(Cc2c[nH]c3ccccc23)N(C(=O)c2ccccc2)S(=O)(=O)c2ccccc2)cc1` (stereo not drawn), the inhibition in experiment [1] was 61.2%; in experiment [2], 47%; in experiment [3], 39.4%; in experiment [5], 31.7%; in experiment [6], 54.1%. Also, the IC50 in experiment [4] stood at 51 mM.

As to `CC(=O)c1ccc(NC(=O)C(CC(C)C)N(C(=O)c2ccccc2)S(=O)(=O)c2ccccc2)cc1` (stereo not drawn), in the experiment on Plasmodium falciparum, the MIC99 came out at 0.26 µM. Further, the inhibition came to 52.2% in experiment [1]; 40.7% in experiment [2]; 54.2% in experiment [3]; 27.7% in experiment [5]; 46.9% in experiment [6]. The IC50 in experiment [4] turned out to be 3.2 mM.

Regarding `CCN(CC)CCCC(C)Nc1ccnc2cc(Cl)ccc12` (stereo not drawn) [CHLOROQUINE], the MIC99 in the experiment on Plasmodium falciparum worked out at 0.06 µM.

Consider `CC(=O)c1ccc(NC(=O)C(CC(C)C)N(C(=O)c2ccccc2)S(=O)(=O)c2ccc([N+](=O)[O-])cc2)cc1` (stereo not drawn), for which, in the experiment with Plasmodium falciparum, the MIC99 was determined as 0.06 µM. In addition, the inhibition in experiment [1] amounted to 81.3%; in experiment [2], 62.3%; in experiment [5] it was 45%; in experiment [6], 71%. The IC50 in experiment [4] is 8.4 mM.

On to `CC(=O)c1ccc(NC(=O)CN(C(=O)c2ccccc2)S(=O)(=O)c2ccc(C)cc2)cc1`, for which the MIC99 with Plasmodium falciparum is 0.72 µM. Further, the inhibition was 18.7% in experiment [1]; 18.2% in experiment [2]; 18.1% in experiment [3]; 17.9% in experiment [5]; 18.4% in experiment [6]. Besides, the IC50 in experiment [4] was found to be 102 mM.

With `CC(=O)c1ccc(NC(=O)C2CCCN2S(=O)(=O)c2ccc(C)cc2)cc1` (stereo not drawn), in the experiment on Plasmodium falciparum, the MIC99 was 1.45 µM. In addition, the inhibition is 20.7% in experiment [1]; 20.7% in experiment [2]; 20.7% in experiment [3]; 20.6% in experiment [5]; 20.7% in experiment [6]. Further, the IC50 in experiment [4] worked out at 36 mM.

In the case of `CC(=O)c1ccc(NC(=O)C2CC(O)CN2S(=O)(=O)c2ccccc2)cc1` (stereo not drawn), the MIC99 in the experiment with Plasmodium falciparum was 0.16 µM. Also, the inhibition in experiment [1] was found to be 58.7%; in experiment [2] it was 49.8%; in experiment [3], 57%; in experiment [5], 40.2%; in experiment [6], 54.5%. The IC50 in experiment [4] stood at 3.8 mM.

Regarding `CC(=O)c1ccc(NC(=O)C(Cc2c[nH]c3ccccc23)N(C(=O)c2ccccc2)S(=O)(=O)c2ccc([N+](=O)[O-])cc2)cc1` (stereo not drawn), the inhibition turned out to be 24.3% in experiment [1]; 23.5% in experiment [2]; 22.9% in experiment [3]; 22.1% in experiment [5]; 24% in experiment [6]. The IC50 in experiment [4] was 0.73 mM.

For `CC(=O)c1ccc(NC(=O)C2CC(O)CN2S(=O)(=O)c2ccc([N+](=O)[O-])cc2)cc1` (stereo not drawn), the MIC99 in the experiment with Plasmodium falciparum stood at 0.32 µM. The inhibition was determined as 70.7% in experiment [1], 58.7% in experiment [2], 43.2% in experiment [5] and 60.1% in experiment [6]. In experiment [4], the IC50 was 7.1 mM.

For `CC(=O)c1ccc(NC(=O)C2CC(O)CN2S(=O)(=O)c2ccc(C)cc2)cc1` (stereo not drawn), in the experiment on Plasmodium falciparum, the MIC99 amounted to 2.27 µM. Further, the inhibition stood at 13% in experiment [1]; 12.7% in experiment [2]; 12.5% in experiment [3]; 12.4% in experiment [5]; 12.9% in experiment [6]. Also, the IC50 in experiment [4] came out at 25 mM.

Turning to `CC(=O)c1ccc(NC(=O)C(C(C)C)N(C(=O)c2ccccc2)S(=O)(=O)c2ccc([N+](=O)[O-])cc2)cc1` (stereo not drawn), the MIC99 with Plasmodium falciparum was determined as 1.57 µM. The inhibition in experiment [1] was 27.4%; in experiment [2], 29.8%; in experiment [3] it was 29.8%; in experiment [5] it was 29.8%; in experiment [6], 27.2%. Besides, in experiment [4], the IC50 was determined as 6.8 mM.

For `CCC(C)C(C(=O)Nc1ccc(C(C)=O)cc1)N(C(=O)c1ccccc1)S(=O)(=O)c1ccc([N+](=O)[O-])cc1` (stereo not drawn), the MIC99 in the experiment with Plasmodium falciparum was 0.2 µM. Moreover, the inhibition was determined as 53.2% in experiment [1]; 42.1% in experiment [2]; 31.7% in experiment [3]; 28.6% in experiment [5]; 48.4% in experiment [6]. Further, the IC50 in experiment [4] was 50 mM.

For `CCC(C)C(C(=O)Nc1ccc(C(C)=O)cc1)N(C(=O)c1ccccc1)S(=O)(=O)c1ccccc1` (stereo not drawn), in the experiment with Plasmodium falciparum, the MIC99 is 1.25 µM. The inhibition in experiment [1] is 16.8%; in experiment [2], 14.2%; in experiment [3] it was 11.3%; in experiment [5], 9.71%; in experiment [6], 15.5%. For the same compound, the IC50 in experiment [4] came to 8.6 mM.

For the compound `CC(=O)c1ccc(NC(=O)C2CCCN2S(=O)(=O)c2ccccc2)cc1` (stereo not drawn), the MIC99 in the experiment on Plasmodium falciparum worked out at 0.11 µM. Also, the inhibition in experiment [1] worked out at 35.7%; in experiment [2], 29.1%; in experiment [3], 25.8%; in experiment [5], 22.8%; in experiment [6], 33.4%. Moreover, the IC50 in experiment [4] is 69 mM.

Turning to `CC(=O)c1ccc(NC(=O)C2CCCN2S(=O)(=O)c2ccc([N+](=O)[O-])cc2)cc1` (stereo not drawn), in the experiment on Plasmodium falciparum, the MIC99 turned out to be 6.74 µM. Moreover, the inhibition in experiment [1] was found to be 25.6%; in experiment [2] it was 24.3%; in experiment [3] it was 23.5%; in experiment [5], 22.7%; in experiment [6], 25.3%. For the same compound, the IC50 in experiment [4] is 19 mM.

Consider `CC(=O)c1ccc(NC(=O)C(CC(C)C)N(C(=O)c2ccccc2)S(=O)(=O)c2ccc(C)cc2)cc1` (stereo not drawn), for which, in the experiment on Plasmodium falciparum, the MIC99 came out at 0.17 µM. In addition, the inhibition in experiment [1] was 71.3%; in experiment [2], 63.1%; in experiment [3] it was 58.1%; in experiment [5], 54%; in experiment [6] it was 67.2%. Moreover, the IC50 in experiment [4] came out at 11 mM.

For `CC(=O)c1ccc(NC(=O)CN(C(=O)c2ccccc2)S(=O)(=O)c2ccc([N+](=O)[O-])cc2)cc1`, in the experiment on Plasmodium falciparum, the MIC99 stood at 0.18 µM. The inhibition in experiment [1] was found to be 20.7%; in experiment [2], 20.6%; in experiment [3] it was 20.6%; in experiment [5], 20.6%; in experiment [6] it was 20.7%. In experiment [4], the IC50 is 58 mM.

Regarding `CC(=O)c1ccc(NC(=O)CN(C(=O)c2ccccc2)S(=O)(=O)c2ccccc2)cc1`, the MIC99 in the experiment with Plasmodium falciparum was 0.97 µM. For the same compound, the inhibition in experiment [1] is 45.4%; in experiment [2], 40.7%; in experiment [3] it was 40.5%; in experiment [5], 40.5%; in experiment [6] it was 40.9%. Also, the IC50 in experiment [4] stood at 32 mM.
